# Screens: PubChem BioAssay, several laboratories
# Cardio protect: cardioprotection against H2O2-induced cell death, primary screen, uHTS, H9c2 cells, ATPLite luminescence. H9c2 cardiomyocytes, H2O2 injury protection, 2 h. protection from H2O2 cell death, % at 20 µM. hit rate 0.63% among 360,000. AID 588492, 2011;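 active means compounds giving at least 50% protection of heart cells from peroxide-induced death in the single-dose screen, raw or plate-pattern-corrected value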
# SENP1 FRET inh: human SENP1 catalytic domain inhibitors, primary screen, biochemical, FRET, uHTS. Sentrin-specific protease 1 (Homo sapiens), Q9P0U3. recombinant SENP1 catalytic domain, CyPet-SUMO1-YPet FRET cleavage. inhibition, % at 10 µM. hit rate 0.21% among 360,000. AID 624204, 2012;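 active means inhibition at least 30% at 10 µM, raw YFP signal under a set limit, fluorescence ratio 0.5 to 1.5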
# Target sequence (Q9P0U3 419-644 limits assumed): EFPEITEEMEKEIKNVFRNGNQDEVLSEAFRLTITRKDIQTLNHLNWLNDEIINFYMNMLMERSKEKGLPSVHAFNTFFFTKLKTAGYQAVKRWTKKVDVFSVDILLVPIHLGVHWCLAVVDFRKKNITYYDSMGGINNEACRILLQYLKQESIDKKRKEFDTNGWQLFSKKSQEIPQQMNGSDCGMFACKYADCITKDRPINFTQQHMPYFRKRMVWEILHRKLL
#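 Test system: recombinant human SENP1 catalytic domain, His6-tagged / Medium: pH 8 Tris buffer with EDTA, NaCl, BME, BSA, NP40, catalase / Also added: SUMO1 FRET substrate flanked by Cypet and Ypet, 25 nM / Times: 50 min reaction at room temperature / Signal: FRET, CFP and YFP emission / Control set: no-enzyme low control and enzyme-plus-DMSO high control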
# Pemphigus Ab inh: inhibitors of pemphigus antibody binding to DSG3, primary screen, biochemical, bead-based, flow cytometry, scFv-GFP | binding (percent of control), % at 10 µM | AID 588358, 2011 | DSG3-coupled beads, scFv-anti-DSG3-GFP binding; stronger effect = lower value | hit rate 0.48% among 310,000;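 active means binding more than 3 SD below its plate's average and above zero; inconclusive means below that plate limit but binding exactly zero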
# HNF4A DNA FP: change in binding of human HNF4A to DNA, primary screen, biochemical, fluorescence polarization, FITC-DNA. Hepatocyte nuclear factor 4-alpha (Homo sapiens), P41235. 1 h. activity change, % at 10 µM. hit rate 0.3% among 360,000. AID 1224865, 2016; in the data active means activity change above about 30%, passing the limit was not always enough
# Target sequence (P41235 whole entry, looked up): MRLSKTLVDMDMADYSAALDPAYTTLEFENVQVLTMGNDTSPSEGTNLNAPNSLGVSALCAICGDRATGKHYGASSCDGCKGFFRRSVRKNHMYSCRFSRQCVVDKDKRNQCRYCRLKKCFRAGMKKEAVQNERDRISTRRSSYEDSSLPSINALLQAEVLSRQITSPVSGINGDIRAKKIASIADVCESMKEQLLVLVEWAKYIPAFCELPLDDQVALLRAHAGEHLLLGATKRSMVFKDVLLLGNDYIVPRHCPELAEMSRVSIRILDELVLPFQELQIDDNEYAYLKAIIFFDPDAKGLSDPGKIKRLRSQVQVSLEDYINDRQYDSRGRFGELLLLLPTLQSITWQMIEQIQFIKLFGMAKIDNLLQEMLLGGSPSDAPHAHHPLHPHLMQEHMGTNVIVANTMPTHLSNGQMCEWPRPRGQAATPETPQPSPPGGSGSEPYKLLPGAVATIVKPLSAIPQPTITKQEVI
# Exocytosis inh: LAMP-1 surface exposure blockers, TALL-104 cells – cell-based, flow cytometry, MLPCN library, primary screen; TALL-104 LAMP-1 surface exposure; cells stimulated with thapsigargin and PMA; inhibition, % at 10 µM; hit rate 0.66% among 360,000; AID 651702, 2012;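 active means inhibition above about 55%, limit read from the data; inconclusive means no clear call, values can overlap the other calls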
# Myeloid diff 2: induction of myeloid progenitor differentiation, primary screen, cell-based, flow cytometry, MLPCN library | ER-HoxA9 myeloid progenitors, lysozyme-GFP differentiation | calls only at 10 µM | hit rate 1% among 360,000 | AID 624256, 2012;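 active means normalized GFP-positive differentiation at or above the plate's own cutoff, the solvent-only control mean plus 3 SD; inconclusive means no clear call, values can overlap the other calls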;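 further: cells exposed to compound for four days before flow analysis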
# SENP1 conf: human SENP1 catalytic domain inhibitors, confirmation, biochemical, FRET endpoint, single concentration | shares compounds with SENP1 FRET inh | recombinant SENP1, CyPet-SUMO1-YPet FRET cleavage | inhibition, % at 10 µM | hit rate 34% among 520 | AID 651678, 2012; in the data active means inhibition mostly above about 35%, no sharp cut-off; inactive means mostly below about 32%
# SENP1 kin conf: human SENP1 catalytic domain inhibitors, confirmation, biochemical, kinetic FRET, single concentration; AID 651690, 2012; recombinant SENP1, CyPet-SUMO1-YPet FRET kinetic cleavage; inhibition, % at 10 µM; shares compounds with SENP1 FRET inh; hit rate 26% among 520; in the data active means inhibition mostly above about 32%, no sharp cut-off; inactive means mostly below about 29%
# Myeloid diff: inducers of myeloid progenitor differentiation, confirmation, cell-based, GFP/Mac1 flow cytometry, cherry pick 01; shares compounds with Myeloid diff 2; ER-HoxA9 myeloid progenitors, GFP/Mac1 double-positive flow; calls only; hit rate 2% among 2,300; AID 651706, 2012;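 active means share of green or green-and-red cells above 9 and 9% in run 1 or 4 and 3% in run 2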
# GFP autofluor: flagged as fluorescent in myeloid differentiation counter-screen; shares compounds with Myeloid diff 2; ER-HoxA9 myeloid progenitors, no estrogen, GFP autofluorescence flow cytometry; vehicle wells 0%, positive control 100%; fluorescence response, % (concentration not given with the values); hit rate 7.4% among 2,300; AID 651707;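 active means over 5% cells positive for green fluorescent reporter, or over 2% positive for both it and APC stain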
# HNF4A confirm: change in HNF4A binding to DNA, retest, confirmation, biochemical, fluorescence polarization, FITC-DNA | shares compounds with HNF4A DNA FP | 1 h | activity change, % at 12.5 µM | hit rate 99% among 210; call rule not given here
# A number is an active result; n = inactive; u = inconclusive; x = not tested or not shown; + = active, no number; ! = not active in a repeat. This is a sample that favours compounds with a hit; in the whole collection about 3% have one here.
SMILES,Cardio protect,SENP1 FRET inh,Pemphigus Ab inh,HNF4A DNA FP,Exocytosis inh,Myeloid diff 2,others
Cc1cc(/C=C2\C(=O)NC(=O)N(C)C2=O)c(C)n1-c1ccc2c(c1)OCO2,n,35,x,n,n,n,SENP1 conf=n;SENP1 kin conf=n
NCCCCCC(=O)OC1N=C(c2ccccc2Cl)c2cc(Br)ccc2NC1=O (stereo not given),n,n,n,n,n,n,
CC(C)CC(N(C)C)C1(c2ccc(Cl)cc2)CCC1 (stereo not given),n,n,79!,n,n,x,
OCC[n+]1c2ccccc2nc2ccc(N3CCOCC3)cc21,n,n,n,n,n,+,Myeloid diff=n;GFP autofluor=n
CC(C)c1ccc(N2C(=O)NC(=O)/C(=C/C=C/c3ccco3)C2=O)cc1,n,n,n,66,n,+,
CNC(=O)Oc1ccc2c(c1)C(=O)c1ccccc1CO2,n,n,n,n,n,+,
Cc1cc(C)cc(N2C(=O)NC(=O)/C(=C\C=C\c3ccco3)C2=O)c1,61,n,n,n,n,n,
O=C1NC(=O)N(c2ccccc2)C(=O)/C1=C\C=C\c1ccccc1,n,n,n,n,n,n,
Cn1c(O)c(/C=C/C=Nc2ccccc2)c(=O)n(C)c1=S,n,n,x,95,n,+,
Cc1nc2ccccc2c(=O)n1/N=C/c1cc(Br)cc(Br)c1O,55,n,n,n,n,n,
COc1cccc(C2(O)CCN(CC(=O)Nc3nc(C)cs3)CC2)c1,n,n,n,n,n,n,
CCCCN1C(=O)/C(=C/C=C/c2ccco2)C(=O)NC1=S,n,n,n,38,n,n,
CC(=O)OC1CCC2(C)C(CCC3C2CC(=O)C2(C)C3CC(N3CC3)C2C(C)=O)C1 (stereo not given),n,n,x,n,n,n,
CCc1ccc(N2C(=O)NC(=O)/C(=C\C=C\c3ccco3)C2=O)cc1,n,n,n,n,76,n,
O=C1N(c2ccc(Cl)cc2)C(c2cccnc2)N2CCCN12 (stereo not given),n,n,n,n,n,n,
CC12C=CC(=O)CC1CCC1C2CCC2(C)C(O)C(O)CC12 (stereo not given),118,n,n,n,n,n,
Cc1nc2ccccc2c(=O)n1-c1ccc(Br)cn1,n,n,n,n,n,n,
C[C@]12CCC3C(CC[C@H]4C[C@H](O)CC[C@]34C)C1C[C@@H](O)[C@@H]2O (stereo not given in full),n,n,n,n,n,n,
Nc1ccc2nonc2c1[N+](=O)[O-],n,n,n,n,n,n,
Cn1ncnc2c(=O)n(C)c(=O)nc1-2,n,38,x,n,n,u,
O=C1NCN(c2ccccc2)C12CCN(C(c1cc3ccccc3o1)c1nnnn1-c1ccc3c(c1)OCCO3)CC2 (stereo not given),n,n,x,n,n,n,
O=C1NC(=O)N(Cc2ccc(F)cc2)C(=O)/C1=C\C=C\c1ccco1,n,n,n,n,n,n,
Nc1cccc2c1Cc1cc([N+](=O)[O-])ccc1-2,n,73,n,n,n,n,SENP1 conf=n;SENP1 kin conf=n
CCOc1ccc(-n2c(O)c(C=NCCN(CC)CC)c(=O)[nH]c2=O)cc1,n,n,n,n,n,n,
CCOC(=O)c1cc(C)sc1/N=C/C1C(=O)NC(=S)NC1=O,n,n,69,n,n,n,
SMILES,Cardio protect,SENP1 FRET inh,Pemphigus Ab inh,HNF4A DNA FP,Exocytosis inh,Myeloid diff 2,others
Cc1ccc(N2C(=O)NC(=O)/C(=C/C=C/c3ccco3)C2=O)cc1,n,n,n,n,n,n,
O=C1c2cccc(N3CCNCC3)c2C2CCCCN12 (stereo not given),n,n,x,n,n,n,
CCOC(=O)c1c(/N=C/C2C(=O)NC(=S)NC2=O)sc2c1CCC2,n,n,n,n,n,n,
Cc1cc(N(CCCl)CCCl)ccc1C=Cc1ccncn1,n,n,n,67,n,u,
CC1CCN(c2cc(Br)c([N+](=O)[O-])cc2F)CC1,n,n,n,n,n,n,
O=C(N/N=C/c1c(O)n(C2CCCCC2)c(=S)[nH]c1=O)c1ccccc1,64,n,x,n,n,u,
O=C1NC(=O)C(C(CC(=O)c2ccccc2)c2ccccc2)C(=O)N1 (stereo not given),n,n,n,n,n,n,
COc1ccc(N=Nc2c(O)[nH]c(=S)[nH]c2=O)cc1,n,48,n,80,n,n,SENP1 conf=43;SENP1 kin conf=n;HNF4A confirm=118
Cc1cc(C=C2C(=O)NC(=O)NC2=O)c(C)n1-c1ccc2c(c1)OCO2,n,n,n,n,n,n,
CCOc1ccc(N2C(=O)/C(=C/c3ccco3)C(=O)NC2=S)cc1,n,n,14,n,n,n,
Cc1cc(N(CCCl)CCCl)ccc1/C=N/N=C(\N)c1cnccn1,n,n,n,n,n,n,
Cc1ccc(C(=O)N/C(=C\Cl)P(=O)(c2ccccc2)c2ccccc2)cc1,n,n,n,n,n,n,
O=C(N/N=C/c1c(O)n(C2CCCCC2)c(=S)[nH]c1=O)c1ccccc1O,52,n,n,n,n,n,
O=c1[nH]c(=S)n(Cc2ccc(F)cc2)c(O)c1/C=N/N1CCCCCC1,n,n,n,n,n,n,
COc1ccc(C2SCC(=O)Nc3c2c(=O)[nH]n3C2CCCCC2)cc1 (stereo not given),n,n,n,n,n,n,
O=C(COc1ccccc1)c1cn(Cc2ccccc2)c2ccccc12,n,n,x,n,n,+,
